Screening results as filed in PubChem BioAssay.
In the library only some 4.6% were active in any assay of this set; here they are far more common.
p97 inhibitor: human p97 ATPase inhibition | P55072 | recombinant p97 ATPase, Kinase-Glo ATP luminescence, 3 h | inhibition, % at 8 µM | actives 0.42% (n = 220,000) | AID 1481; in the data active = inhibition above about 15%
Target sequence (P55072 whole entry, looked up): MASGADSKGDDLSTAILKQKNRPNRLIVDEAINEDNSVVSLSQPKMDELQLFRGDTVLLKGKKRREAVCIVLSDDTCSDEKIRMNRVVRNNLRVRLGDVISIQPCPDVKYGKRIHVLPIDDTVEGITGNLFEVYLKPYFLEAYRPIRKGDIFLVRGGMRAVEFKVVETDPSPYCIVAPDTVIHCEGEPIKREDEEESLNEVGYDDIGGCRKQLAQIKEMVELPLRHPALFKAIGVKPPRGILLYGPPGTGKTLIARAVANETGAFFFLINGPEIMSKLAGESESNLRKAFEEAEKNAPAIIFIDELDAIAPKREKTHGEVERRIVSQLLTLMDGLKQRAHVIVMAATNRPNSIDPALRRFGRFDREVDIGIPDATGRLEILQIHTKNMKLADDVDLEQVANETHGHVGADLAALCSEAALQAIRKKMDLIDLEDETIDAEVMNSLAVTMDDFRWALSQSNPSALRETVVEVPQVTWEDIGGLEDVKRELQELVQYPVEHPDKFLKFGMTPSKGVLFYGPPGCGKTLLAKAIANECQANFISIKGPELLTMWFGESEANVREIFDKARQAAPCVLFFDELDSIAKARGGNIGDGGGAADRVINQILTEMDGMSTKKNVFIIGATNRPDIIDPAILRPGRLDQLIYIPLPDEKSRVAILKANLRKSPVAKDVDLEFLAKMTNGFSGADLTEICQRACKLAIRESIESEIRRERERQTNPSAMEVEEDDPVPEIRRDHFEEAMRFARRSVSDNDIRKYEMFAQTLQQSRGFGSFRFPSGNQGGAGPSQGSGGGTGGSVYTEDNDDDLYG
NF-kB neuron act: NF-kB expression increase, human neuronal cells. NF-kB reporter expression; hits give high values. fold change at 12.5 µM. actives 1.6% (n = 190,000). AID 1239; in the data active = fold change above about 3.3
STAT1 act: STAT1 signaling activation. NIH 3T3 STAT1-luciferase reporter, IFN-gamma, luminescence; 100% = IFN-gamma alone, no compound. activation (% of control), % at 5.5 µM. actives 2.6% (n = 200,000);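 active = activation above the screen-wide mean activation plus 3 SD, cut at about 130% in these data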
MDM2 E3 inh: inhibitors of human Mdm2 E3 ubiquitin ligase; actives 0.11% (n = 210,000); AID 1230; signal enhancement, % at 5 µM; Q00987; cell-based MDM2 ubiquitination luciferase reporter, 2 h; 0 = plate control, 100 = twice control, blank-subtracted;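 active = signal enhancement of 30% or more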;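 note: luminescence tracks abundance of the self-degrading MDM2-luciferase fusion protein; higher signal means inhibition of MDM2 E3 ligase activity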
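Material: Stable MDM2–luciferase fusion reporter cells | Amount: 2000 cells seeded into each well | Dosing: One concentration, 5 µM, with 0.2% DMSO | Incubation: 4 h cell settling then 2 h compound exposure, 37 °C | Measured by: Luciferase luminescence | Read-out basis: % enhancement relative to plate controls after blank subtraction | Benchmarks: Control and blank well means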
APP 5'UTR act: activates APP 5'UTR luciferase reporter | SH-SY5Y APP 5'UTR luciferase reporter, luminescence; zero percent = DMSO vehicle wells | activation, % at 2 µM | actives 1% (n = 190,000) | AID 1276;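 active = activation above a set limit, based on mean plus 3 SD of controls, cut at about 140% in these data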
Wee1 degr inh: blocks degradation of human Wee1 kinase. P30291. HeLa Luc-Wee1K328M stability, luciferase luminescence; 100% = proteasome inhibitor MG132 effect. reporter increase, % at 5 µM. actives 1.2% (n = 220,000). AID 1321;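 active = activation above the mean of all tested compounds plus 3 SD, set per screening run, cut at about 8.8% in these data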;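 note: cells exposed to compound for 20 h before luminescence read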
Numbers stand for hits; n = inactive; x = no result shown.

SMILES	p97 inhibitor	NF-kB neuron act	STAT1 act	MDM2 E3 inh	APP 5'UTR act	Wee1 degr inh
C/C(=C\c1ccccc1)C(=O)NCc1ccco1	n	n	n	n	n	n
O=C(Nc1ccc2c(c1)OCCO2)c1cc2ccccc2o1	n	9.25	n	n	224.9	n
O=C(/C=C/c1cn(CC(O)CN2CCCCCC2)c2ccccc12)c1cccs1 (stereo not drawn)	n	n	n	n	n	n
O=C1CC(c2ccccc2)CC(O)=C1C=NCc1ccccc1Cl (stereo not drawn)	n	n	n	n	n	9.3
CC(C)C(c1nnnn1Cc1cccs1)N1CCN(C(=O)c2ccco2)CC1 (stereo not drawn)	n	n	n	n	n	n
Cc1nc(C)c(C(=O)NNC(=O)Nc2ccc(Cl)cc2)s1	n	x	x	n	x	n
CCOC(=O)C1(Cc2cccc(Cl)c2)CCCN(C(=O)C2CC2)C1 (stereo not drawn)	n	n	n	n	n	n
COc1ccccc1NC(=O)c1c(N=Cc2ccccc2O)cnn1C	n	n	n	n	n	n
O=c1c2ccccc2nnn1COc1cccc2ccccc12	n	n	129.7	n	n	n
NC(=O)c1cc(-c2ccccc2)sc1NC(=O)CN1CCCCC1	n	n	n	n	n	n
CCOC(=O)C(=O)/C(C#N)=C/Nc1ccccc1	n	n	n	n	n	n
COc1nc(-c2ccc(Cl)cc2)ccc1-c1noc(-c2ccncc2)n1	n	x	n	x	n	n
O=c1sc2ccccc2n1CCCOc1ccccc1	n	n	131	x	n	n
CCOc1ccc2nc(NC(=O)c3cnc(C)cn3)sc2c1	n	n	n	n	n	n
Cc1cc(NC(=O)c2ccc([N+](=O)[O-])o2)ccc1NC(=O)c1ccco1	n	5.1	n	n	n	n
O=C(COc1ncnc2sccc12)NC1CCS(=O)(=O)C1 (stereo not drawn)	n	x	x	n	x	n
O=C(Nc1ccc(Br)cn1)c1cccc(-c2cc3ccccc3oc2=O)c1	n	n	143.7	n	n	n
COc1ccc(C(=O)/C=C/Nc2cccc(O)c2)cc1	n	13.5	n	n	194.7	n
O=C(Cc1cn2ccsc2n1)OCc1ccccc1	n	5.31	n	n	n	n
COc1ccc(CC(=O)Oc2cc(C)[nH]c(=O)c2[N+](=O)[O-])cc1	n	n	n	n	n	n
Cc1cnc(C(=O)Nc2ccc(N3CCCCC3)cc2)cn1	n	n	135.1	n	141.6	n
Oc1ccc(/C=C/c2nc(-c3ccccc3O)n(-c3ccccc3)n2)cc1	n	n	n	n	n	n
c1ccc(-c2onc3cc4c(cc23)OCCO4)cc1	n	3.8	146	n	n	n
O=C1/C(=C\c2ccccn2)SC(=S)N1Nc1ncc(C(F)(F)F)cc1Cl	n	n	n	n	n	n
COC(=O)C1C(=O)/C(=C/N(C)C)C(=O)CC1(C)C (stereo not drawn)	n	6.15	n	n	n	n
SMILES	p97 inhibitor	NF-kB neuron act	STAT1 act	MDM2 E3 inh	APP 5'UTR act	Wee1 degr inh
Nc1ccc(Oc2ccc3c(c2)OCO3)cc1	n	n	n	n	n	n
COCCOC(=O)c1[nH]c2c(c1C)C(=O)CC(c1ccc(F)cc1)C2 (stereo not drawn)	n	n	n	n	n	n
Cc1ccsc1/C=N\NC(=O)c1ccc2c(c1)OCO2	n	4.3	n	n	n	n
CC(C)Cc1nnc(NC(=O)Nc2ccccc2)s1	n	n	147	n	n	n
CCN(CC)CCNC(=O)c1cn(-c2ccccc2)nc1-c1cccs1	n	n	n	n	n	n
N/C(=N\OC(=O)Cc1cccs1)c1cccc([N+](=O)[O-])c1	n	n	n	n	n	n
Cc1ccc(C(=O)/C=C/c2cn(CN3CCN(C)CC3)c3ccccc23)cc1	n	7.3	n	n	n	n
Cc1ccc2nc(SCC(=O)Nc3ccc(C(N)=O)cc3)[nH]c2c1	n	n	n	n	n	n
COc1ccc(OCCn2nnc(-c3ccc(Cl)cc3)n2)cc1	n	n	n	n	n	15.9
Cc1noc(C)c1-c1nc(CS(=O)(=O)c2ccccc2)no1	n	x	x	n	x	n
COc1ccc(S(=O)(=O)Nc2cc(Sc3ncn[nH]3)c(O)c3ccccc23)cc1	31	n	n	n	n	n
CNc1nc(-c2ccc3c(c2)CCN3C(=O)c2ccc(F)cc2)cs1	n	n	n	n	n	n
CCNC(=O)O/N=C(\C)c1sc(-c2ccc(Cl)cc2)nc1C	n	7.1	144	n	160	n
O=C(NC1CCCCC1)C1Cc2ccccc2CN1S(=O)(=O)c1ccc(F)cc1 (stereo not drawn)	n	n	n	n	n	n
Cc1cccc(Nc2c([N+](=O)[O-])c(=O)oc3ccccc23)c1	n	x	x	n	x	n
CCC(/C=N/NC(=O)C(N)=O)CC	n	n	n	n	n	n
Cc1csc(/C(=N/OC(=O)c2ccco2)C(N)=O)n1	n	x	x	x	x	n
CC(C)NC(=O)C1(c2ccccc2)CC1(Cl)Cl (stereo not drawn)	n	n	n	n	n	n
CCOC(=O)C1(CC2CCCCO2)CCN(Cc2ccc(OC)cc2F)CC1 (stereo not drawn)	n	n	n	n	n	n
CCOC(=O)N1CCN(C(=O)C2CCCN(S(=O)(=O)c3cc(C)ccc3OC)C2)CC1 (stereo not drawn)	n	n	n	79	n	n
CC(C)c1nc2c(c(=O)c3ccccc3n2C)c(=O)n1CCc1ccccc1	n	x	x	n	x	10
CCOC(=O)C1(CCOc2ccccc2)CCN(Cc2ccncc2)CC1	n	n	n	n	n	n
O=C(C[n+]1ccccc1)N/N=C/c1cccs1	n	n	n	n	n	n
CC(NC(=O)c1sc2cc([N+](=O)[O-])ccc2c1Cl)C(C)(C)C (stereo not drawn)	n	n	n	n	n	9.0
CN=c1c([N+](=O)[O-])nn(-c2ccc3c(c2)OCCO3)n1O	n	n	n	n	n	n
SMILES	p97 inhibitor	NF-kB neuron act	STAT1 act	MDM2 E3 inh	APP 5'UTR act	Wee1 degr inh
COc1cccc(NC(=S)NN=C2CCCCCC2)c1	n	3.33	n	n	n	n
O=[N+]([O-])c1cc(S(=O)(=O)N2CCCCCC2)ccc1Cl	n	n	n	n	n	n
Cc1cc(C(=O)Nc2cccc3ccccc23)n(-c2ccccc2)n1	n	n	n	42	n	n
Cc1ccn2cc(C(=O)Nc3nnc(C)s3)nc2c1	n	n	n	n	n	8.9
Cc1cccc(NC(=O)C(=O)NCCCc2ccccc2)c1	n	n	n	n	n	n
Cc1cc(CNC(=O)Cn2nc(C)c([N+](=O)[O-])c2C)c2ccccc2n1	n	n	n	n	n	n
O=C(/C=C/c1ccc2c(c1)OCO2)Nc1nncs1	n	x	x	n	x	n
CCCc1cc2c(=O)c(-c3ccc4c(c3)OCCO4)coc2cc1OC(=O)c1ccco1	n	n	n	n	n	n
CCc1cccc2c(C(=O)COC(=O)c3ccc(O)cc3)c[nH]c12	n	n	131.6	n	n	n
